# According to ChEMBL document CHEMBL1127028, “Thromboxane receptor antagonism combined with thromboxane synthase inhibition. 5. Synthesis and evaluation of enantiomers of 8-[[(4-chlorophenyl)sulfonyl]amino]-4-(3-pyridinylalkyl)octanoic acid” (J Med Chem, 1993):
# Legend:
# Thromboxane-A synthase = biological target: T1, Thromboxane-A synthase (Homo sapiens, UniProt P24557); assay: In vitro inhibition of thromboxane synthetase in microsomal platelet preparation
# T1 sequence (P24557 whole entry): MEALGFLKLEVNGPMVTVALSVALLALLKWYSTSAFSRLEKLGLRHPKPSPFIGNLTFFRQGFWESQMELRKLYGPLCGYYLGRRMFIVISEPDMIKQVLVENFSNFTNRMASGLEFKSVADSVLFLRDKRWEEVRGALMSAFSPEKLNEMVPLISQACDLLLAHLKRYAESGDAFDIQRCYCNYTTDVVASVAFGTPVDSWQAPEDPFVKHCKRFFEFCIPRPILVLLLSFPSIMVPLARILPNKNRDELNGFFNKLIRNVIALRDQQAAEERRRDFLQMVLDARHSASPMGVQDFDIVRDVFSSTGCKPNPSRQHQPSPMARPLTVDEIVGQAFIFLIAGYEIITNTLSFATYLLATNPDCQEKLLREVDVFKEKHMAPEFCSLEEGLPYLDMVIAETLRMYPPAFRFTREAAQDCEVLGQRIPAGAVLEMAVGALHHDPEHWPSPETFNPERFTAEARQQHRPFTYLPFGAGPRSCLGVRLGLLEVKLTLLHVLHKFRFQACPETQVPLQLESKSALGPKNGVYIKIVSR
# Cavia porcellus [1] = assay: Ex vivo Inhibition of U 46619-induced aggregation of guinea pig platelets at the dose of 3 mg/Kg po per hour expressed as concentration ratio (EC50 of drug/EC50 of control); type: functional
# Outline: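 Oral dosing of guinea pigs at 3 mg/kg, blood drawn 1 h later, then ex vivo U 46619-induced platelet aggregation measured. Concentration ratio is EC50 of U 46619 for the treated group over EC50 for vehicle controls (n = 22). 4–6 animals per group; values are mean ± SEM.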
# Homo sapiens [2] = species on record: Homo sapiens; assay: Inhibition of U 46619-induced Aggregation of Human Platelet-rich Plasma; type: functional
# Outline: (§1)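 Human platelets (washed, or platelet-rich plasma) were aggregated with U 46619, a TxA2/PGH2 mimetic. The test agent was titrated against this challenge and reported as an IC50.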
# Homo sapiens [3] = species on record: Homo sapiens; assay: Inhibition of U 46619-induced Aggregation of human Washed platelets; type: functional; outline: as §1
# Cavia porcellus [4] = assay: Ex vivo Inhibition of U 46619-induced aggregation of guinea pig platelets at the dose of 10 mg/Kg po per hour expressed as concentration ratio (EC50 of drug/EC50 of control); type: functional
# Outline: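 Guinea pigs dosed orally at 10 mg/kg; blood sampled 1 h post-dose and platelet aggregation induced ex vivo with U 46619. Result given as concentration ratio, EC50 of U 46619 in drug-treated animals divided by EC50 in vehicle controls (vehicle n = 22). Groups of 4–6 animals; mean ± SEM.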
# Homo sapiens [5] = species on record: Homo sapiens; assay: Inhibition of U 46619-induced Aggregation of Human Washed Platelets; type: functional; outline: as §1
IC50 (Thromboxane-A synthase),IC50 (Homo sapiens [2]),IC50 (Homo sapiens [3]),IC50 (Homo sapiens [5]),Structure (SMILES),Concentration ratio (Cavia porcellus [1]),Concentration ratio (Cavia porcellus [4])
2.6 nM,0.28 nM,,,O=C(O)CCC(CCCCNS(=O)(=O)c1ccc(Cl)cc1)CCOc1cccnc1 (stereo unspecified),>100,
,0.39 nM,,,O=C(O)CCC(CCCCNS(=O)(=O)c1ccc(Cl)cc1)CCCc1cccnc1 (stereo unspecified),,27
5 nM,0.38 nM,,11 nM,O=C(O)CC[C@H](CCCCNS(=O)(=O)c1ccc(Cl)cc1)CCCc1cccnc1,,43

# The remaining lines, values behind:
Structure (SMILES),IC50 (Thromboxane-A synthase),IC50 (Homo sapiens [2]),IC50 (Homo sapiens [3]),IC50 (Homo sapiens [5]),Concentration ratio (Cavia porcellus [1]),Concentration ratio (Cavia porcellus [4])
O=C(O)CC[C@H](CCCCNS(=O)(=O)c1ccc(Cl)cc1)CCOc1cccnc1,3.5 nM,0.32 nM,10 nM,,90,
O=C(O)CC[C@@H](CCCCNS(=O)(=O)c1ccc(Cl)cc1)CCCc1cccnc1,4.5 nM,0.55 nM,26 nM,,,54
O=C(O)CC[C@@H](CCCCNS(=O)(=O)c1ccc(Cl)cc1)CCOc1cccnc1,13 nM,0.53 nM,9 nM,,66,
